The target of one assay is T1, KDM4A S288A mutant (Homo sapiens, UniProt O75164, S288A).
T1 sequence (O75164 1-1064 S288A): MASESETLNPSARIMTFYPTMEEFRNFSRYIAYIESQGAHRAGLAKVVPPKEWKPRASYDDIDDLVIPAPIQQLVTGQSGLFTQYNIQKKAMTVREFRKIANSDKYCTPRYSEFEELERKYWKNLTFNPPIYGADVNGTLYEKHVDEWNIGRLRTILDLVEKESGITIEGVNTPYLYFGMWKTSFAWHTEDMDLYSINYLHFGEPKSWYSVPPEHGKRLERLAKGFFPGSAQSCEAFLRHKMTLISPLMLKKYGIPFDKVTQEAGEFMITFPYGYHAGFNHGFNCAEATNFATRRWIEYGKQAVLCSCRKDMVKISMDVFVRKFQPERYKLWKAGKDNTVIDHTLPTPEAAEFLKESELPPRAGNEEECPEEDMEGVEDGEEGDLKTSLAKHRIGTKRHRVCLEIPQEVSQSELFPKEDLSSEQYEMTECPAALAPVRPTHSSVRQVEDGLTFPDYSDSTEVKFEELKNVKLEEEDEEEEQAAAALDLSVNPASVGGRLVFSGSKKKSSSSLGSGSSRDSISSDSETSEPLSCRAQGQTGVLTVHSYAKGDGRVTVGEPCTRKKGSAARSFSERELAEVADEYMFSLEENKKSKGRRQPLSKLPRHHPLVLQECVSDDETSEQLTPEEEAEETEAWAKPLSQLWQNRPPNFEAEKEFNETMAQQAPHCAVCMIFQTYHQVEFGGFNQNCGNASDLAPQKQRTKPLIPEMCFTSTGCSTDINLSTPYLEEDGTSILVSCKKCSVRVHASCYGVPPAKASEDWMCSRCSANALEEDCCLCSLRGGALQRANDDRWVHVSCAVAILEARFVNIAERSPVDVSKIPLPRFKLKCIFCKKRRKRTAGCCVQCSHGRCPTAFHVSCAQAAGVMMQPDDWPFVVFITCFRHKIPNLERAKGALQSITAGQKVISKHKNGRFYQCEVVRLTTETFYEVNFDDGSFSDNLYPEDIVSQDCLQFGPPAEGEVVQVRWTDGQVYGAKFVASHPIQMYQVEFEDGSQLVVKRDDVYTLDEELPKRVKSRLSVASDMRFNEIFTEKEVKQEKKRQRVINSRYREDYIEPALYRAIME
Nature of the assay: MALDI demethylase assay, H3K9me3 substrate peptide, S288A mutant. The class given is biochemical. An outline of the steps: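 KDM4A mutant demethylation of H3K9me3 peptide, read by MALDI-MS and expressed as % inhibition of demethylase activity, with wild type and the four active-site mutants run under the same conditions. The 2KG cofactor was cut from the 1 mM of the initial activity assay to 50 μM, about 3–4-fold above the enzymes' 2KG KM. KM came from an FDH/NAD+-coupled NADH fluorescence assay.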

Another assay has as its target T2, wild type KDM4A (Homo sapiens, UniProt O75164).
T2 sequence (O75164 1-1064): T1 sequence (O75164 1-1064 S288A) with A288S
Nature of the assay: MALDI demethylase assay, H3K9me3 substrate peptide, wild type enzyme. The class given is biochemical.

In the next assay the target is 2KG-dependent enzymes. Particulars: broad-spectrum inhibitors of 2KG-dependent enzymes; cited from earlier work.
Where [1] appears, read: scaffold test under the optimized assay conditions (50 μM 2KG), Figure S7.
Setting [2] is: 100 μM compound, 50 μM 2KG, MALDI-MS.

These results are taken from paper PMC6570502 (Chembiochem : a European journal of chemical biology, 2019).

Residue numbers refer to the chain shown, from its start.

Turning to `O=C(O)c1ccc(O)c2ncccc12` [IOX1, 5-carboxy-8-hydroxyquinone], the “inhibition of demethylase activity” value against KDM4A S288A mutant (setting [1]) and at wild type KDM4A (setting [1]) was “inhibited” in each case. Besides, the IC50 result at 2KG-dependent enzymes is on record as “micromolar range”.

As for `O=C(O)CNC(=O)C(=O)O` [compound 2, N-oxalylglycine], the “inhibition of demethylase activity” value was “significantly inhibited” at KDM4A S288A mutant (setting [2]), “inhibited” at KDM4A S288A mutant (setting [1]), “significantly inhibited” against wild type KDM4A (setting [2]) and “inhibited” against wild type KDM4A (setting [1]). Further, the IC50 entry at 2KG-dependent enzymes was “micromolar range”.
